Measurements reported in ChEMBL document CHEMBL4033712, “Synthesis and biological evaluation of new C-12(α/β)-(N-) sulfamoyl-phenylamino-14-deoxy-andrographolide derivatives as potent anti-cancer agents” (Bioorg Med Chem Lett, 2017).

Assays:
Type in all cases: functional
CCRF-CEM = assay: Growth inhibition of human CCRF-CEM cells incubated for 48 hrs by sulforhodamine B assay
Procedure, shortened: (§1)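 NCI-60 five-dose screen at 0.01, 0.1, 1, 10 and 100 µM, 48 h incubation, sulforhodamine B end point. GI50 (50% decrease in net growth), TGI (total growth inhibition) and LC50 (net 50% loss of initial cells) taken from log concentration versus % growth inhibition curves.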

HL-60(TB) = assay: Growth inhibition of human HL-60(TB) cells incubated for 48 hrs by sulforhodamine B assay; settings: HL-60, 48 h
Procedure, shortened: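 NCI-60 five-dose screen at 0.01, 0.1, 1, 10 and 100 µM for 48 h, sulforhodamine B read-out. GI50 taken from log concentration versus % growth inhibition curves as the concentration giving 50% decrease in net cell growth.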

K562 = assay: Growth inhibition of human K562 cells incubated for 48 hrs by sulforhodamine B assay; settings: K562, 48 h; procedure, shortened: as §1
MOLT-4 = assay: Growth inhibition of human MOLT4 cells incubated for 48 hrs by sulforhodamine B assay; settings: MOLT-4, 48 h; procedure, shortened: as §1
EKVX = assay: Growth inhibition of human EKVX cells incubated for 48 hrs by sulforhodamine B assay; procedure, shortened: as §1
HOP-62 = assay: Growth inhibition of human HOP62 cells incubated for 48 hrs by sulforhodamine B assay; settings: HOP-62, 48 h; procedure, shortened: as §1
NCI-H23 = assay: Growth inhibition of human NCI-H23 cells incubated for 48 hrs by sulforhodamine B assay; settings: NCI-H23, 48 h; procedure, shortened: as §1
COLO 205 = assay: Growth inhibition of human COLO205 cells incubated for 48 hrs by sulforhodamine B assay; settings: COLO 205, 48 h; procedure, shortened: as §1
HT-29 = assay: Growth inhibition of human HT-29 cells incubated for 48 hrs by sulforhodamine B assay; settings: HT-29, 48 h; procedure, shortened: as §1
KM12 = assay: Growth inhibition of human KM12 cells incubated for 48 hrs by sulforhodamine B assay; settings: KM12, 48 h; procedure, shortened: as §1
SW-620 = assay: Growth inhibition of human SW620 cells incubated for 48 hrs by sulforhodamine B assay; settings: SW-620, 48 h
Procedure, shortened: (§2)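 NCI 60 human tumour cell line panel, five-dose study at 0.01, 0.1, 1, 10 and 100 µM, 48 h incubation. Sulforhodamine B protein-binding dye end point. GI50 (50% decrease in net cell growth), TGI (total growth inhibition) and LC50 (net 50% loss of initial cells) read from log concentration versus % growth inhibition curves.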

SF-268 = assay: Growth inhibition of human SF268 cells incubated for 48 hrs by sulforhodamine B assay; settings: SF-268, 48 h; procedure, shortened: as §2
SF-539 = assay: Growth inhibition of human SF539 cells incubated for 48 hrs by sulforhodamine B assay; settings: SF-539, 48 h; procedure, shortened: as §2
SNB-75 = assay: Growth inhibition of human SNB75 cells incubated for 48 hrs by sulforhodamine B assay; settings: SNB-75, 48 h; procedure, shortened: as §2
M14 = assay: Growth inhibition of human M14 cells incubated for 48 hrs by sulforhodamine B assay; settings: M14, 48 h; procedure, shortened: as §1
MDA-MB-435 = assay: Growth inhibition of human MDA-MB-435 cells incubated for 48 hrs by sulforhodamine B assay; settings: MDA-MB-435, 48 h; procedure, shortened: as §1
SK-MEL-5 = assay: Growth inhibition of human SK-MEL-5 cells incubated for 48 hrs by sulforhodamine B assay; settings: SK-MEL-5, 48 h; procedure, shortened: as §2
UACC-62 = assay: Growth inhibition of human UACC62 cells incubated for 48 hrs by sulforhodamine B assay; settings: UACC-62, 48 h; procedure, shortened: as §2
OVCAR-3 = assay: Growth inhibition of human OVCAR3 cells incubated for 48 hrs by sulforhodamine B assay; settings: OVCAR-3, 48 h; procedure, shortened: as §1
OVCAR-5 = assay: Growth inhibition of human OVCAR5 cells incubated for 48 hrs by sulforhodamine B assay; settings: OVCAR-5, 48 h; procedure, shortened: as §1
786-0 = assay: Growth inhibition of human 786-0 cells incubated for 48 hrs by sulforhodamine B assay; settings: 786-0, 48 h; procedure, shortened: as §1
ACHN = assay: Growth inhibition of human ACHN cells incubated for 48 hrs by sulforhodamine B assay; procedure, shortened: as §1
CAKI-1 = assay: Growth inhibition of human Caki1 cells incubated for 48 hrs by sulforhodamine B assay; settings: CAKI-1, 48 h; procedure, shortened: as §1
RXF 393 = assay: Growth inhibition of human RXF393 cells incubated for 48 hrs by sulforhodamine B assay; settings: RXF 393, 48 h; procedure, shortened: as §2
UO-31 = assay: Growth inhibition of human UO31 cells incubated for 48 hrs by sulforhodamine B assay; settings: UO-31, 48 h; procedure, shortened: as §2
PC-3 = assay: Growth inhibition of human PC3 cells incubated for 48 hrs by sulforhodamine B assay; settings: PC-3, 48 h; procedure, shortened: as §1
MCF7 = assay: Growth inhibition of human MCF7 cells incubated for 48 hrs by sulforhodamine B assay; settings: MCF7, 48 h; procedure, shortened: as §1
HOP-92 = assay: Anticancer activity against human HOP92 cells assessed as cell growth at 10 uM after 48 hrs by sulforhodamine B assay relative to control; settings: HOP-92, 48 h, read-out: Activity
Procedure, shortened: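 Single-dose NCI-60 panel screen: compound added at 10 µM and the culture incubated 48 h. The end point was read by protein staining with sulforhodamine B. The value is percent growth of treated cells relative to untreated control cells, reported as a mean graph across the panel.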

[1] = read-out: LC50 (the source's name)

## C=C1CC[C@@H]2[C@](C)(COC(C)=O)[C@H](OC(C)=O)CC[C@@]2(C)[C@H]1CC(Nc1ccc(S(=O)(=O)Nc2nccs2)cc1)C1=CCOC1=O (some centres not stated)
CCRF-CEM
  GI50: 2.28 µM
  TGI: 6.76 µM
CCRF-CEM; [1]
  CC50: > 100 µM
HL-60(TB)
  GI50: 3.01 µM
  TGI: 13.3 µM
HL-60(TB); [1]
  CC50: > 100 µM
K562
  GI50: 3.6 µM
  TGI: 29 µM
K562; [1]
  CC50: > 100 µM
MOLT-4
  GI50: 3.68 µM
  TGI: 73.2 µM
MOLT-4; [1]
  CC50: > 100 µM
EKVX
  GI50: 14 µM
  TGI: 27 µM
EKVX; [1]
  CC50: 52 µM
HOP-62
  GI50: 13.8 µM
  TGI: 27.5 µM
HOP-62; [1]
  CC50: 54.7 µM
NCI-H23
  GI50: 10 µM
  TGI: 24.8 µM
NCI-H23; [1]
  CC50: 61.6 µM
COLO 205
  GI50: 3.14 µM
  TGI: 10.5 µM
COLO 205; [1]
  CC50: 48.9 µM
HT-29
  GI50: 2.17 µM
  TGI: 4.7 µM
HT-29; [1]
  CC50: 15.8 µM
KM12
  GI50: 7.57 µM
  TGI: 21.7 µM
KM12; [1]
  CC50: 53.3 µM
SW-620
  GI50: 1.85 µM
  TGI: 3.98 µM
SW-620; [1]
  CC50: 8.55 µM
SF-268
  GI50: 11.3 µM
  TGI: 25.9 µM
SF-268; [1]
  CC50: 59.1 µM
SF-539
  GI50: 2.35 µM
  TGI: 6.31 µM
SF-539; [1]
  CC50: 23.5 µM
SNB-75
  GI50: 2.83 µM
  TGI: 15.6 µM
SNB-75; [1]
  CC50: 39.5 µM
M14
  GI50: 2.83 µM
  TGI: 10.5 µM
M14; [1]
  CC50: 42.2 µM
MDA-MB-435
  GI50: 3.29 µM
  TGI: 12.7 µM
MDA-MB-435; [1]
  CC50: 38 µM
SK-MEL-5
  GI50: 4.79 µM
  TGI: 17.1 µM
SK-MEL-5; [1]
  CC50: 41.3 µM
UACC-62
  GI50: 1.76 µM
  TGI: 4.42 µM
UACC-62; [1]
  CC50: 13.5 µM
OVCAR-3
  GI50: 1.88 µM
  TGI: 3.64 µM
OVCAR-3; [1]
  CC50: 7.06 µM
OVCAR-5
  GI50: 4.82 µM
  LC50 (concentration causing net 50% loss of initial cells): 46.9 µM
  TGI: 17.6 µM
786-0
  GI50: 2.54 µM
  LC50 (concentration giving net 50% loss of initial cells): 23.6 µM
  TGI: 6.74 µM
ACHN
  GI50: 5.99 µM
  TGI: 18.9 µM
ACHN; [1]
  CC50: 45 µM
CAKI-1
  GI50: 3.8 µM
  TGI: 14.2 µM
CAKI-1; [1]
  CC50: 37.7 µM
RXF 393
  GI50: 2.36 µM
  TGI: 4.74 µM
RXF 393; [1]
  CC50: 9.53 µM
UO-31
  GI50: 4.07 µM
  LC50 (concentration giving net 50% loss of initial cells): 41.8 µM
  TGI: 16.1 µM
PC-3
  GI50: 7.74 µM
  TGI: 21.5 µM
PC-3; [1]
  CC50: 52.2 µM
MCF7
  GI50: 2.59 µM
  TGI: 13.6 µM
MCF7; [1]
  CC50: > 100 µM
HOP-92
  growth at 10 µM: 54%
